Measurements as given in ChEMBL document CHEMBL1139880, “Potent and selective agonists of human melanocortin receptor 5: cyclic analogues of alpha-melanocyte-stimulating hormone” (J Med Chem, 2007).
Starred links: 1 amine or outer side, 2 acyl side, 3 side chain; linkers in the order of their positions; H or OH if unused. Positions of bridges follow the written chain, without caps; N, C: chain ends. Non-standard residues stand in square brackets, D forms with d. Residues, ends and D or L forms follow the SMILES beside them. ξ: configuration not given here. X2 = O=C([C@@H](Cc1ccc(Cc2ccccc2)cc1)N[*:1])[*:2]; Oic(3aξ,7aξ) = O=C(O)[C@@H]1CC2CCCCC2N1; Pip = O=C(O)[C@@H]1CCCCN1; Nle = CCCC[C@H](N)C(=O)O

Tests used:
Melanocortin receptor 4 = Melanocortin receptor 4 (Homo sapiens, UniProt P32245); assay: Displacement of [125I]NDPalphaMSH from human cloned MC4R expressed in CHO cells; type: cell-based
Melanocortin receptor 3 = Melanocortin receptor 3 (Homo sapiens, UniProt P41968); assay: Displacement of [125I]NDPalphaMSH from human cloned MC3R expressed in CHO cells; type: cell-based
[1] = target: T1, Melanocyte-stimulating hormone receptor (Homo sapiens, UniProt Q01726); assay: Displacement of [125I]NDPalphaMSH from human cloned melanocortin receptor 1b expressed in CHO cells; type: cell-based
Melanocortin receptor 5 [2] = target: T2, Melanocortin receptor 5 (Homo sapiens, UniProt P33032); assay: Displacement of [125I]NDPalphaMSH from human cloned MC5R expressed in CHO cells; type: cell-based
[3] = target: T1, Melanocyte-stimulating hormone receptor; assay: Agonist activity at human melanocortin receptor 1b expressed in CHO cells assessed as cAMP accumulation; type: functional, cell-based
Method in brief: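 Dissociated CHO cells were spun 5 min and resuspended in Earle's balanced salt solution with 10 mM HEPES pH 7.5, 5 mM MgCl2, 1 mM glutamine and 1 mg/mL BSA. They were incubated 40 min at room temperature with compound (0.003–5000 nM) plus 0.6 mM IBMX, then lysed with 0.1 M HCl. cAMP was measured by Flashplate cAMP assay.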

Melanocortin receptor 5 [4] = target: T2, Melanocortin receptor 5; assay: Agonist activity at human MC5R expressed in CHO cells assessed as cAMP accumulation; type: functional, cell-based

T1 sequence (Q01726 whole entry): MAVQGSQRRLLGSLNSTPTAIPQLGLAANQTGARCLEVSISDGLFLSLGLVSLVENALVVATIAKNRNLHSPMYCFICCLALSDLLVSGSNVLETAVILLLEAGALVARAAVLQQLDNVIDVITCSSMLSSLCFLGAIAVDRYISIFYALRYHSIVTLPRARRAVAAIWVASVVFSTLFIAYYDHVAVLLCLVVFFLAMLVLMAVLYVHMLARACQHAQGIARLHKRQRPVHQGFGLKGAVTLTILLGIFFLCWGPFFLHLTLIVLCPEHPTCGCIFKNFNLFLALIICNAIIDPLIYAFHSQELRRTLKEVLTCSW
T2 sequence (P33032 whole entry): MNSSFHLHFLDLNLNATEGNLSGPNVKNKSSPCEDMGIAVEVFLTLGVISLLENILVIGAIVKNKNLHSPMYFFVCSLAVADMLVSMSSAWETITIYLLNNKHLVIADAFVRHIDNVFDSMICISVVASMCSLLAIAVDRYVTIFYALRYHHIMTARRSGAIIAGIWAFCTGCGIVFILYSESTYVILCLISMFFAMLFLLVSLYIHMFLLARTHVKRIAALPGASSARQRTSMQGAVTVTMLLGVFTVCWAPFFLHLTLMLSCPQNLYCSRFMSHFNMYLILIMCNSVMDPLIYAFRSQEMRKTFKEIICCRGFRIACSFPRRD
Sequence of Melanocortin receptor 3 (P41968 whole entry): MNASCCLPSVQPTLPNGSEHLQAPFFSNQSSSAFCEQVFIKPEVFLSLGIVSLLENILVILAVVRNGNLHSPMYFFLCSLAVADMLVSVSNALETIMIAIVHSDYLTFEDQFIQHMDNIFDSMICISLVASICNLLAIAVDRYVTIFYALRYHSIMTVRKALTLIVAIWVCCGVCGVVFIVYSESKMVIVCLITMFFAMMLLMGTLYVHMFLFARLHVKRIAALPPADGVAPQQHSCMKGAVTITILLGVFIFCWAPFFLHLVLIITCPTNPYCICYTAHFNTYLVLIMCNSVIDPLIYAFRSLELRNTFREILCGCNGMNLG
Sequence of Melanocortin receptor 4 (P32245 whole entry): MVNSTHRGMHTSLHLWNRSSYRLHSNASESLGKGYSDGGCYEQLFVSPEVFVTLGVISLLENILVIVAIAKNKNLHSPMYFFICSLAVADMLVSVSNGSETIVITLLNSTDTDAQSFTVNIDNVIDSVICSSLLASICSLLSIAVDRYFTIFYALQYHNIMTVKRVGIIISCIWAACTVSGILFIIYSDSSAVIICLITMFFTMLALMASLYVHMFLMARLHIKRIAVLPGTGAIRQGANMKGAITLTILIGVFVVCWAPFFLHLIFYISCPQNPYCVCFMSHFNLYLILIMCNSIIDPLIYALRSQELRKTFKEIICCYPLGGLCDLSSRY

Row | Compound | IC50 (Melanocortin receptor 4) | IC50 (Melanocortin receptor 3) | IC50 [1] | IC50 (Melanocortin receptor 5 [2]) | EC50 [3] | EC50 (Melanocortin receptor 5 [4]) | IC50 (Melanocortin receptor 4; cho) | IC50 (Melanocortin receptor 3; cho) [nM] | IC50 ([1]; cho) | IC50 (Melanocortin receptor 5 [2]; cho)
1 | CCCC[C@H](NC(C)=O)C(=O)N[C@H]1CC(=O)NCCCC[C@@H](C(N)=O)NC(=O)[C@H](Cc2c[nH]c3ccccc23)NC(=O)[C@@H]2CCCN2C(=O)[C@@H](Cc2ccc(-c3ccccc3)cc2)NC(=O)[C@@H]2CC3CCCCC3N2C1=O (some centres not stated) | 4700 nM (antagonist) | 4400 nM (antagonist) | 7800 nM (antagonist) | 10 nM (antagonist) | > 2500 nM | 17 nM (agonist) |  |  |  | 
2 | CCCC[C@H](NC(C)=O)C(=O)N[C@H]1CC(=O)NCCCC[C@@H](C(N)=O)NC(=O)[C@H](Cc2c[nH]c3ccccc23)NC(=O)[C@@H]2CCCN2C(=O)[C@@H](C(c2ccccc2)c2ccccc2)NC(=O)[C@H](Cc2c[nH]cn2)NC1=O |  |  |  |  |  |  | 74 nM (antagonist) | > 10000 | 2900 nM (antagonist) | 1500 nM (antagonist)
3 | CCCC[C@H](NC(C)=O)C(=O)N[C@H]1CC(=O)NCCCC[C@@H](C(N)=O)NC(=O)[C@H](Cc2c[nH]c3ccccc23)NC(=O)[C@@H]2CCCN2C(=O)[C@@H](Cc2ccc(O)cc2)NC(=O)[C@H](Cc2cnc[nH]2)NC1=O |  |  | > 10000 nM |  | > 2500 nM |  |  |  |  | 
4 | CCCC[C@H](NC(C)=O)C(=O)N[C@H]1CC(=O)NCCCC[C@@H](C(N)=O)NC(=O)[C@H](Cc2c[nH]c3ccccc23)NC(=O)[C@@H]2CCCN2C(=O)[C@@H](CC2CCCCC2)NC(=O)[C@H](Cc2c[nH]cn2)NC1=O | > 10000 nM | > 10000 nM | > 10000 nM | > 10000 nM | > 2500 nM |  |  |  |  | 
5 | CCCC[C@H](NC(C)=O)C(=O)N[C@H]1CC(=O)NCCCC[C@@H](C(N)=O)NC(=O)[C@H](Cc2c[nH]c3ccccc23)NC(=O)[C@@H]2CCCN2C(=O)[C@@H](Cc2ccccc2)NC(=O)[C@H](Cc2cnc[nH]2)NC1=O |  |  | 2500 nM (antagonist) |  | 1300 nM (agonist) |  |  |  |  | 
6 | CCCC[C@H](NC(C)=O)C(=O)N[C@H]1CC(=O)NCCCC[C@@H](C(N)=O)NC(=O)[C@H](Cc2c[nH]c3ccccc23)NC(=O)[C@@H]2CCCN2C(=O)[C@@H](CCC(N)=O)NC(=O)[C@H](Cc2c[nH]cn2)NC1=O | > 10000 nM | > 10000 nM | > 10000 nM | > 10000 nM |  |  |  |  |  | 
7 | CCCC[C@H](NC(C)=O)C(=O)N[C@H]1CC(=O)NCCCC[C@@H](C(N)=O)NC(=O)[C@H](Cc2c[nH]c3ccccc23)NC(=O)[C@@H]2CCCCN2C(=O)[C@@H](Cc2ccc(-c3ccccc3)cc2)NC(=O)[C@H](c2ccccc2)NC1=O | 990 nM (antagonist) | > 1000 nM | > 1000 nM | 2.1 nM (antagonist) |  | 0.29 nM (agonist) |  |  |  | 
8 | CCCC[C@H](NC(C)=O)C(=O)N[C@H]1CC(=O)NCCCC[C@@H](C(N)=O)NC(=O)[C@H](Cc2c[nH]c3ccccc23)NC(=O)[C@@H]2CCCN2C(=O)[C@@H](Cc2ccc(-c3ccccc3)cc2)NC(=O)[C@@H]2CCCN2C1=O | 1000 nM (antagonist) | 630 nM (antagonist) | 2100 nM (antagonist) | 2.9 nM (antagonist) | 350 nM (agonist) | 1.6 nM (agonist) |  |  |  | 
9 | CCCC[C@H](NC(C)=O)C(=O)N[C@H]1CC(=O)NCCCC[C@@H](C(N)=O)NC(=O)[C@H](Cc2c[nH]c3ccccc23)NC(=O)[C@@H]2CCCN2C(=O)[C@@H](CCCCN)NC(=O)[C@H](Cc2cnc[nH]2)NC1=O |  | > 10000 nM | > 10000 nM | > 10000 nM |  |  |  |  |  | 
10 | CCCC[C@H](NC(C)=O)C(=O)N[C@H]1CC(=O)NCCCC[C@@H](C(N)=O)NC(=O)[C@H](Cc2c[nH]c3ccccc23)NC(=O)[C@@H]2CCCN2C(=O)[C@@H](Cc2ccc([N+](=O)[O-])cc2)NC(=O)[C@H](Cc2cnc[nH]2)NC1=O |  | > 2000 nM | > 2000 nM | 780 nM (antagonist) | > 500 nM | 770 nM (agonist) |  |  |  | 
11 | CCCC[C@H](NC(C)=O)C(=O)N[C@H]1CC(=O)NCCCC[C@@H](C(N)=O)NC(=O)[C@H](Cc2c[nH]c3ccccc23)NC(=O)[C@@H]2CCCN2C(=O)[C@@H](Cc2ccc3ccccc3c2)NC(=O)[C@H](Cc2cnc[nH]2)NC1=O |  |  | 880 nM (antagonist) |  | 89 nM (agonist) |  |  |  |  | 
12 | CCCC[C@H](NC(C)=O)C(=O)N[C@H]1CC(=O)NCCCC[C@@H](C(N)=O)NC(=O)[C@H](Cc2c[nH]c3ccccc23)NC(=O)[C@@H]2CCCCN2C(=O)[C@@H](Cc2ccc(-c3ccccc3)cc2)NC(=O)[C@H](C(C)C)NC1=O | 4700 nM (antagonist) | > 10000 nM | 4900 nM (antagonist) | 7.3 nM (antagonist) | 330 nM (agonist) | 0.23 nM (agonist) |  |  |  | 
13 | CCCC[C@H](NC(C)=O)C(=O)N[C@H]1CC(=O)NCCCC[C@@H](C(N)=O)NC(=O)[C@H](Cc2c[nH]c3ccccc23)NC(=O)[C@@H]2CCCCN2C(=O)[C@@H](Cc2ccc(-c3ccccc3)cc2)NC(=O)[C@@H]2CCCN2C1=O | 160 nM (antagonist) | 270 nM (antagonist) | 65 nM (antagonist) | 0.15 nM (antagonist) | 28 nM (agonist) | 0.031 nM (agonist) |  |  |  | 
14 | CCCC[C@H](NC(C)=O)C(=O)N[C@H]1CC(=O)NCCCC[C@@H](C(N)=O)NC(=O)[C@H](Cc2c[nH]c3ccccc23)NC(=O)[C@@H]2CCCN2C(=O)[C@@H](Cc2cnc[nH]2)NC(=O)[C@H](Cc2cnc[nH]2)NC1=O |  |  | > 10000 nM |  |  |  |  |  |  | 
15 | CCCC[C@H](NC(C)=O)C(=O)N[C@H]1CC(=O)NCCCC[C@@H](C(N)=O)NC(=O)[C@H](Cc2c[nH]c3ccccc23)NC(=O)[C@@H]2CCCN2C(=O)[C@H](Cc2ccc(OC)cc2)NC(=O)[C@H](Cc2cnc[nH]2)NC1=O |  |  | > 2000 nM |  |  |  |  |  |  | 
16 | CCCC[C@H](NC(C)=O)C(=O)N[C@H]1CC(=O)NCCCC[C@@H](C(N)=O)NC(=O)[C@H](Cc2c[nH]c3ccccc23)NC(=O)[C@@H]2CCCCN2C(=O)[C@@H](Cc2ccc(-c3ccccc3)cc2)NC(=O)[C@H](C2CCCCC2)NC1=O | > 10000 nM | > 10000 nM | > 10000 nM | 50 nM (antagonist) | > 500 nM | 1 nM (agonist) |  |  |  | 
17 | CCCC[C@H](NC(C)=O)C(=O)N[C@H]1CC(=O)NCCCC[C@@H](C(N)=O)NC(=O)[C@H](Cc2c[nH]c3ccccc23)NC(=O)[C@@H]2CCCN2C(=O)[C@H]2Cc3ccccc3CN2C(=O)[C@H](Cc2cnc[nH]2)NC1=O |  |  |  |  |  |  |  | > 10000 | > 10000 nM | > 10000 nM
18 | CCCC[C@H](NC(C)=O)C(=O)N[C@H]1CC(=O)NCCCC[C@@H](C(N)=O)NC(=O)[C@H](Cc2c[nH]c3ccccc23)NC(=O)[C@@H]2CCCN2C(=O)[C@@H](Cc2cccs2)NC(=O)[C@H](Cc2cnc[nH]2)NC1=O |  | > 5000 nM | > 5000 nM | > 5000 nM | 540 nM (agonist) | > 1500 nM |  |  |  | 
19 | CCCC[C@H](NC(C)=O)C(=O)N[C@H]1CC(=O)NCCCC[C@@H](C(N)=O)NC(=O)[C@H](Cc2c[nH]c3ccccc23)NC(=O)[C@@H]2CCCN2C(=O)[C@H](Cc2ccccc2)NC(=O)[C@H](Cc2cnc[nH]2)NC1=O |  |  | 980 nM (antagonist) |  | > 1000 nM |  |  |  |  | 
20 | CCCC[C@H](NC(C)=O)C(=O)N[C@H]1CC(=O)NCCCC[C@@H](C(N)=O)NC(=O)[C@H](Cc2c[nH]c3ccccc23)NC(=O)[C@@H]2CCCN2C(=O)[C@@H](CCC(=O)O)NC(=O)[C@H](Cc2c[nH]cn2)NC1=O | > 10000 nM | > 10000 nM | > 10000 nM | > 10000 nM |  |  |  |  |  | 
21 | CCCC[C@H](NC(C)=O)C(=O)N[C@H]1CC(=O)NCCCC[C@@H](C(N)=O)NC(=O)[C@H](Cc2c[nH]c3ccccc23)NC(=O)[C@@H]2CCCN2C(=O)[C@@H](CCCC)NC(=O)[C@H](Cc2cnc[nH]2)NC1=O |  |  | > 10000 nM |  |  |  |  |  |  | 
22 | CCCC[C@H](NC(C)=O)C(=O)N[C@H]1CC(=O)NCCCC[C@@H](C(N)=O)NC(=O)[C@H](Cc2c[nH]c3ccccc23)NC(=O)[C@@H]2CCCCN2C(=O)[C@@H](Cc2ccc(-c3ccccc3)cc2)NC(=O)[C@@H]2Cc3ccccc3CN2C1=O | 720 nM (antagonist) | 3900 nM (antagonist) | 710 nM (antagonist) | 2.7 nM (antagonist) | 130 nM (agonist) | 0.45 nM (agonist) |  |  |  | 
23 | CCCC[C@H](NC(C)=O)C(=O)N[C@H]1CC(=O)NCCCC[C@@H](C(N)=O)NC(=O)[C@H](Cc2c[nH]c3ccccc23)NC(=O)[C@@H]2CCCN2C(=O)[C@@H](Cc2ccc(OC)cc2)NC(=O)[C@H](Cc2cnc[nH]2)NC1=O |  |  | 500 nM (antagonist) |  | 50 nM (agonist) |  |  |  |  | 
24 | CCCC[C@H](NC(C)=O)C(=O)N[C@H]1CC(=O)NCCCC[C@@H](C(N)=O)NC(=O)[C@H](Cc2c[nH]c3ccccc23)NC(=O)[C@@H]2CCCCN2C(=O)[C@@H](Cc2ccc(-c3ccccc3)cc2)NC(=O)[C@@H]2CC3CCCCC3N2C1=O (some centres not stated) | > 5000 nM | > 5000 nM | > 5000 nM | 0.95 nM (antagonist) |  | 0.99 nM (agonist) |  |  |  | 
25 | CCCC[C@H](NC(C)=O)C(=O)N[C@H]1CC(=O)NCCCC[C@@H](C(N)=O)NC(=O)[C@H](Cc2c[nH]c3ccccc23)NC(=O)[C@@H]2CCCCN2C(=O)[C@@H](Cc2ccc(Cc3ccccc3)cc2)NC(=O)[C@@H]2CC3CCCCC3N2C1=O (some centres not stated) (Ac-[Nle]D[Oic(3aξ,7aξ)][X2][Pip]WK-NH2; lactam 2-7) | 1600 nM (antagonist) | > 1000 nM | > 1000 nM | 24 nM (antagonist) |  | 31 nM (agonist) |  |  |  | 
